Source: ChEMBL document CHEMBL1926569, “Novel (E)-1-(4-methyl-2-(alkylamino)thiazol-5-yl)-3-arylprop-2-en-1-ones as potent antimicrobial agents” (2011)
In brackets after ≈: the same amount, converted by molar mass.

What was measured:
[1] = system: Aspergillus niger; assay: Antifungal activity against Aspergillus niger ATCC 6275 after 72 hrs by serial dilution technique; type: functional; settings: ATCC 6275, 72 h
Method in brief: (§1)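 Modified microdilution in 96-well plates. Fungi were kept on malt agar at 4 °C. Spores were washed off in sterile 0.85% saline with 0.1% Tween 80. Compounds were dissolved at 1 mg/ml in 5% DMSO with 0.1% Tween 80 and added to malt broth with inoculum. Plates were shaken at 160 rpm for 72 h at 28 °C. Duplicate, repeated three times.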

[2] = system: Aspergillus niger; assay: Antifungal activity against Aspergillus niger ATCC 6275 incubated for 72 hrs followed by serial sub-cultivation for 72 hrs by serial dilution technique; type: functional; settings: ATCC 6275, 72 h
Method in brief: (§2)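 MFC: material from 72 h malt broth microdilution wells was serially sub-cultured into fresh broth plates and incubated a further 72 h at 28 °C. Fungicidal concentration is taken from growth after sub-culture. Duplicate, repeated three times.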

[3] = system: Penicillium ochrochloron; assay: Antifungal activity against Penicillium ochrochloron ATCC 9112 incubated for 72 hrs followed by serial sub-cultivation for 72 hrs by serial dilution technique; type: functional; settings: ATCC 9112, 72 h; method in brief: as §2
[4] = system: Candida albicans; assay: Antifungal activity against Candida albicans isolated from human after 72 hrs by serial dilution technique; type: functional; method in brief: as §1
[5] = system: Aspergillus fumigatus; assay: Antifungal activity against Aspergillus fumigatus isolated from human incubated for 72 hrs followed by serial sub-cultivation for 72 hrs by serial dilution technique; type: functional; method in brief: as §2
[6] = system: Aspergillus flavus; assay: Antifungal activity against Aspergillus flavus ATCC 9643 incubated for 72 hrs followed by serial sub-cultivation for 72 hrs by serial dilution technique; type: functional; settings: ATCC 9643, 72 h; method in brief: as §2
[7] = system: Trichoderma viride; assay: Antifungal activity against Trichoderma viride IAM 5061 incubated for 72 hrs followed by serial sub-cultivation for 72 hrs by serial dilution technique; type: functional; settings: IAM 5061, 72 h; method in brief: as §2
[8] = system: Aspergillus ochraceus; assay: Antifungal activity against Aspergillus ochraceus ATCC 12066 incubated for 72 hrs followed by serial sub-cultivation for 72 hrs by serial dilution technique; type: functional; settings: ATCC 12066, 72 h; method in brief: as §2
[9] = system: Talaromyces funiculosus; assay: Antifungal activity against Penicillium funiculosum ATCC 36839 incubated for 72 hrs followed by serial sub-cultivation for 72 hrs by serial dilution technique; type: functional; settings: ATCC 36839, 72 h; method in brief: as §2
[10] = system: Talaromyces funiculosus; assay: Antifungal activity against Penicillium funiculosum ATCC 36839 after 72 hrs by serial dilution technique; type: functional; settings: ATCC 36839, 72 h; method in brief: as §1
[11] = system: Aspergillus flavus; assay: Antifungal activity against Aspergillus flavus ATCC 9643 after 72 hrs by serial dilution technique; type: functional; settings: ATCC 9643, 72 h; method in brief: as §1
[12] = system: Trichoderma viride; assay: Antifungal activity against Trichoderma viride IAM 5061 after 72 hrs by serial dilution technique; type: functional; settings: IAM 5061, 72 h; method in brief: as §1
[13] = system: Aspergillus ochraceus; assay: Antifungal activity against Aspergillus ochraceus ATCC 12066 after 72 hrs by serial dilution technique; type: functional; settings: ATCC 12066, 72 h; method in brief: as §1
[14] = system: Penicillium ochrochloron; assay: Antifungal activity against Penicillium ochrochloron ATCC 9112 after 72 hrs by serial dilution technique; type: functional; settings: ATCC 9112, 72 h; method in brief: as §1
[15] = system: Aspergillus ochraceus; assay: Antifungal activity against Aspergillus ochraceus after 72 hrs by serial dilution technique
[16] = system: Candida albicans; assay: Antifungal activity against Candida albicans isolated from human incubated for 72 hrs followed by serial sub-cultivation for 72 hrs by serial dilution technique; type: functional; method in brief: as §2
[17] = system: Escherichia coli; assay: Antibacterial activity against Escherichia coli ATCC 35210 after 24 hrs by microdilution method; type: functional; settings: ATCC 35210, 24 h
Method in brief: (§3)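 Broth microdilution in 96-well plates. Bacterial suspensions were adjusted in sterile saline to 1.0 × 10⁵ CFU/ml, prepared daily and kept at 4 °C. Compound was added to LB broth with 1.0 × 10⁴ CFU per well and shaken at 160 rpm for 24 h at […] (so in the source). MIC is the lowest concentration with no visible growth under a binocular microscope. OD655 was also read. Duplicate, repeated three times.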

[18] = system: Pseudomonas aeruginosa; assay: Antibacterial activity against Pseudomonas aeruginosa ATCC 27853 incubated for 24 hrs followed by serial sub-cultivation for 24 hrs by microdilution; type: functional; settings: ATCC 27853, 24 h
Method in brief: (§4)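 MBC: after the 24 h LB broth microdilution (1.0 × 10⁴ CFU per well, 160 rpm), wells were serially sub-cultured into fresh broth plates and incubated a further 24 h. MBC is the lowest concentration with no visible growth, taken as 99.5% killing of the original inoculum. Duplicate, repeated three times.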

[19] = system: Enterococcus faecalis; assay: Antibacterial activity against Enterococcus faecalis isolated from human incubated for 24 hrs followed by serial sub-cultivation for 24 hrs by microdilution; type: functional; method in brief: as §4
[20] = system: Staphylococcus aureus; assay: Antibacterial activity against Staphylococcus aureus ATCC 6538 after 24 hrs by microdilution method; type: functional; settings: ATCC 6538, 24 h; method in brief: as §3
[21] = system: Bacillus cereus; assay: Antibacterial activity against clinical isolate of Bacillus cereus after 24 hrs by microdilution method; type: functional; method in brief: as §3
[22] = system: Salmonella typhimurium; assay: Antibacterial activity against Salmonella Typhimurium ATCC 13311 after 24 hrs by microdilution method; type: functional, Salmonella enterica subsp. enterica serovar Typhimurium; settings: Salmonella enterica, ATCC 13311, 24 h; method in brief: as §3
[23] = system: Pseudomonas aeruginosa; assay: Antibacterial activity against Pseudomonas aeruginosa ATCC 27853 after 24 hrs by microdilution method; type: functional; settings: ATCC 27853, 24 h; method in brief: as §3
[24] = system: Listeria monocytogenes; assay: Antibacterial activity against Listeria monocytogenes NCTC 7973 after 24 hrs by microdilution method; type: functional; settings: NCTC 7973, 24 h; method in brief: as §3
[25] = system: Escherichia coli; assay: Antibacterial activity against Escherichia coli ATCC 35210 incubated for 24 hrs followed by serial sub-cultivation for 24 hrs by microdilution; type: functional; settings: ATCC 35210, 24 h; method in brief: as §4
[26] = system: Micrococcus flavus; assay: Antibacterial activity against Micrococcus flavus ATCC 10240 incubated for 24 hrs followed by serial sub-cultivation for 24 hrs by microdilution; type: functional; settings: ATCC 10240, 24 h; method in brief: as §4
[27] = system: Micrococcus flavus; assay: Antibacterial activity against Micrococcus flavus ATCC 10240 after 24 hrs by microdilution method; type: functional; settings: ATCC 10240, 24 h; method in brief: as §3
[28] = system: Salmonella typhimurium; assay: Antibacterial activity against Salmonella Typhimurium ATCC 13311 incubated for 24 hrs followed by serial sub-cultivation for 24 hrs by microdilution; type: functional, Salmonella enterica subsp. enterica serovar Typhimurium; settings: Salmonella enterica, ATCC 13311, 24 h; method in brief: as §4
[29] = system: Bacillus cereus; assay: Antibacterial activity against clinical isolate of Bacillus cereus incubated for 24 hrs followed by serial sub-cultivation for 24 hrs by microdilution; type: functional; method in brief: as §4
[30] = system: Listeria monocytogenes; assay: Antibacterial activity against Listeria monocytogenes NCTC 7973 incubated for 24 hrs followed by serial sub-cultivation for 24 hrs by microdilution; type: functional; settings: NCTC 7973, 24 h; method in brief: as §4
[31] = system: Enterococcus faecalis; assay: Antibacterial activity against Enterococcus faecalis isolated from human after 24 hrs by microdilution method; type: functional; method in brief: as §3
[32] = system: Staphylococcus aureus; assay: Antibacterial activity against Staphylococcus aureus ATCC 6538 incubated for 24 hrs followed by serial sub-cultivation for 24 hrs by microdilution method; type: functional; settings: ATCC 6538, 24 h; method in brief: as §4

| SMILES | MIC [17] | MBC [18] | MBC [19] | MIC [20] | MIC [21] | MIC [22] | MIC [23] | MIC [24] | MBC [25] | MBC [26] | MIC [27] | MBC [28] | MBC [29] | MBC [30] | MIC [31] | MBC [32] | other results |
| --- | --- | --- | --- | --- | --- | --- | --- | --- | --- | --- | --- | --- | --- | --- | --- | --- | --- |
| CC(=O)N1CCN(c2ccc(OCC3COC(Cn4ccnc4)(c4ccc(Cl)cc4Cl)O3)cc2)CC1 (stereo not drawn) [KETOCONAZOLE] | – | – | – | – | – | – | – | – | – | – | – | – | – | – | – | – | MIC [1]: 380 µM (≈ 202 µg/mL); MFC [2]: 950 µM (≈ 505 µg/mL); MFC [3]: 3800 µM (≈ 2020 µg/mL); MIC [4]: 380 µM (≈ 202 µg/mL); MFC [5]: 950 µM (≈ 505 µg/mL); MFC [6]: 3800 µM (≈ 2020 µg/mL); MFC [7]: 5700 µM (≈ 3030 µg/mL); MFC [8]: 950 µM (≈ 505 µg/mL); MFC [9]: 950 µM (≈ 505 µg/mL); MIC [10]: 380 µM (≈ 202 µg/mL); MIC [11]: 2850 µM (≈ 1510 µg/mL); MIC [12]: 4750 µM (≈ 2520 µg/mL); MIC [13]: 380 µM (≈ 202 µg/mL); MIC [14]: 3800 µM (≈ 2020 µg/mL); MIC [15]: 380 µM (≈ 202 µg/mL); MFC [16]: 950 µM (≈ 505 µg/mL) |
| CN[C@@H]1[C@H](O[C@H]2[C@H](O[C@H]3[C@H](O)[C@@H](O)[C@H](N=C(N)N)[C@@H](O)[C@@H]3N=C(N)N)O[C@@H](C)[C@]2(O)C=O)O[C@@H](CO)[C@H](O)[C@H]1O [STREPTOMYCIN] | 172 µM (≈ 100 µg/mL) | 344 µM (≈ 200 µg/mL) | 86 µM (≈ 50 µg/mL) | 172 µM (≈ 100 µg/mL) | 43 µM (≈ 25 µg/mL) | 172 µM (≈ 100 µg/mL) | 172 µM (≈ 100 µg/mL) | 258 µM (≈ 150 µg/mL) | 344 µM (≈ 200 µg/mL) | 172 µM (≈ 100 µg/mL) | 86 µM (≈ 50 µg/mL) | 344 µM (≈ 200 µg/mL) | 86 µM (≈ 50 µg/mL) | 516 µM (≈ 300 µg/mL) | 43 µM (≈ 25 µg/mL) | 344 µM (≈ 200 µg/mL) | – |
| CC1(C)S[C@@H]2[C@H](NC(=O)[C@H](N)c3ccccc3)C(=O)N2[C@H]1C(=O)O [AMPICILLIN] | 372 µM (≈ 130 µg/mL) | 1240 µM (≈ 433 µg/mL) | 372 µM (≈ 130 µg/mL) | 248 µM (≈ 86.7 µg/mL) | 248 µM (≈ 86.7 µg/mL) | 248 µM (≈ 86.7 µg/mL) | 744 µM (≈ 260 µg/mL) | 372 µM (≈ 130 µg/mL) | 492 µM (≈ 172 µg/mL) | 372 µM (≈ 130 µg/mL) | 248 µM (≈ 86.7 µg/mL) | 492 µM (≈ 172 µg/mL) | 372 µM (≈ 130 µg/mL) | 744 µM (≈ 260 µg/mL) | 248 µM (≈ 86.7 µg/mL) | 372 µM (≈ 130 µg/mL) | – |
